Measurements published in ChEMBL document CHEMBL4138104, “Indole carboxylic acid esters of melampomagnolide B are potent anticancer agents against both hematological and solid tumor cells” (Eur J Med Chem, 2017).
Activity calls are given as the source filed them. The calls are words filed in the database; no cut-off is given here.

Columns and labels:
SK-MEL-2 = assay: Growth inhibition of human SK-MEL-2 cells incubated for 48 hrs by sulforhodamine B assay; format: functional; conditions: SK-MEL-2, 48 h
How it was run: (§1)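 NCI-60 screen. Compounds were dosed at five concentrations spanning 10^-4 to 10^-8 M for 48 h at 37 °C. Cells were TCA-fixed, stained with 0.4% SRB and read at 515 nm against time-zero and vehicle controls. GI50 is the concentration giving a 50% reduction in net protein increase.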

OVCAR-8 = assay: Growth inhibition of human OVCAR8 cells incubated for 48 hrs by sulforhodamine B assay; format: functional; conditions: OVCAR-8, 48 h; how it was run: as §1
MDA-MB-231 = assay: Growth inhibition of human MDA-MB-231/ATCC cells incubated for 48 hrs by sulforhodamine B assay; format: functional; conditions: MDA-MB-231, 48 h; how it was run: as §1
HOP-62 = assay: Growth inhibition of human HOP62 cells incubated for 48 hrs by sulforhodamine B assay; format: functional; conditions: HOP-62, 48 h; how it was run: as §1
SK-MEL-5 = assay: Growth inhibition of human SK-MEL-5 cells incubated for 48 hrs by sulforhodamine B assay; format: functional; conditions: SK-MEL-5, 48 h; how it was run: as §1
Hs-578T = assay: Growth inhibition of human Hs 578T cells incubated for 48 hrs by sulforhodamine B assay; format: functional; how it was run: as §1
DU-145 = assay: Growth inhibition of human DU145 cells incubated for 48 hrs by sulforhodamine B assay; format: functional; conditions: DU-145, 48 h; how it was run: as §1
OVCAR-4 = assay: Growth inhibition of human OVCAR4 cells incubated for 48 hrs by sulforhodamine B assay; format: functional; conditions: OVCAR-4, 48 h; how it was run: as §1
T47D = assay: Growth inhibition of human T47D cells incubated for 48 hrs by sulforhodamine B assay; format: functional
How it was run: (§2)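 NCI-60 screen run at NCI. Cells grown in RPMI medium with 5% FBS and 2 mM L-glutamine, plated at 5,000–40,000 cells/well, and preincubated 24 h at 37 °C. Time-zero plates were TCA-fixed. Compounds came from DMSO stocks and were tested at five concentrations from 10^-4 to 10^-8 M for 48 h. Cells were then TCA-fixed, stained with 0.4% SRB, and OD read at 515 nm. GI50 is the concentration giving a 50% reduction in net protein increase versus control.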

SNB-75 = assay: Growth inhibition of human SNB75 cells incubated for 48 hrs by sulforhodamine B assay; format: functional; conditions: SNB-75, 48 h; how it was run: as §2
M14 = assay: Growth inhibition of human M14 cells incubated for 48 hrs by sulforhodamine B assay; format: functional; conditions: M14, 48 h; how it was run: as §1
CAKI-1 = assay: Growth inhibition of human Caki1 cells incubated for 48 hrs by sulforhodamine B assay; format: functional; conditions: CAKI-1, 48 h; how it was run: as §1
COLO 205 = assay: Growth inhibition of human COLO205 cells incubated for 48 hrs by sulforhodamine B assay; format: functional; conditions: COLO 205, 48 h; how it was run: as §1
OVCAR-3 = assay: Growth inhibition of human OVCAR3 cells incubated for 48 hrs by sulforhodamine B assay; format: functional; conditions: OVCAR-3, 48 h; how it was run: as §1
SR = assay: Growth inhibition of human SR cells incubated for 48 hrs by sulforhodamine B assay; format: functional; how it was run: as §2
[1] = Solubility of the compound in water; format: physicochemical; conditions: buffer
MDA-MB-435 = assay: Growth inhibition of human MDA-MB-435 cells incubated for 48 hrs by sulforhodamine B assay; format: functional; conditions: MDA-MB-435, 48 h; how it was run: as §1
786-0 = assay: Growth inhibition of human 786-0 cells incubated for 48 hrs by sulforhodamine B assay; format: functional; conditions: 786-0, 48 h; how it was run: as §1
PC-3 = assay: Growth inhibition of human PC3 cells incubated for 48 hrs by sulforhodamine B assay; format: functional; conditions: PC-3, 48 h; how it was run: as §1
BT-549 = assay: Growth inhibition of human BT549 cells incubated for 48 hrs by sulforhodamine B assay; format: functional; conditions: BT-549, 48 h; how it was run: as §1
IGROV-1 = assay: Growth inhibition of human IGROV1 cells incubated for 48 hrs by sulforhodamine B assay; format: functional; conditions: IGROV-1, 48 h; how it was run: as §1
ACHN = assay: Growth inhibition of human ACHN cells incubated for 48 hrs by sulforhodamine B assay; format: functional; how it was run: as §1
EKVX = assay: Growth inhibition of human EKVX cells incubated for 48 hrs by sulforhodamine B assay; format: functional; how it was run: as §1
MDA-MB-468 = assay: Growth inhibition of human MDA-MB-468 cells incubated for 48 hrs by sulforhodamine B assay; format: functional; conditions: MDA-MB-468, 48 h; how it was run: as §1
TK-10 = assay: Growth inhibition of human TK10 cells incubated for 48 hrs by sulforhodamine B assay; format: functional; conditions: TK-10, 48 h; how it was run: as §2
[2] = Induction of apoptosis in AML01 cells isolated from acute myelogenous leukemia patient after 24 hrs by annexin V/7-AAD/propidium iodide staining-based flow cytometric method; format: functional, cell-based; conditions: Homo sapiens, AML01, 24 h
How it was run: (§3)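 Primary AML specimens from consenting patients were Ficoll-separated and some were cryopreserved. Cells were held 1 h in serum-free IMDM with 20% BIT 9500, LDL and beta-mercaptoethanol before drug. Drugs were diluted from DMSO stock into PBS, final DMSO ≤0.5%. Dosing was 0.5–10 μM for 24 h. Annexin V/7-AAD flow cytometry scored double-negative (non-apoptotic) cells, normalized to vehicle, in triplicate, and EC50 came from dose-response curves.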

[3] = Potency index, ratio of melampomagnolide-B EC50 to compound EC50 for human M9-ENL1 cells; format: functional
How it was run: (§4)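 M9-ENL1 AML cells, derived by MLL-ENL transduction of human blood cells, were plated at 10^6 cells/mL in alpha-MEM with 5% human plasma, 20% FBS, SCF, IL-3, IL-7 and FLT3 ligand. Exposure was 24 h. Non-apoptotic (Annexin V/7-AAD double-negative) fraction was normalized to vehicle, in triplicate, to give EC50. PTL and MMB were run as reference controls.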

Rattus norvegicus [4] = organism: Rattus norvegicus; assay: Induction of cell detachment in rat 9LSF cells at 20 uM after 48 hrs by microscopic analysis; format: functional, cell-based
How it was run: (§5)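 Rat 9L-SF gliosarcoma cells were grown in DMEM/F12 with 10% iron-supplemented calf serum at 37 °C under 5% CO2. Treatment was applied to 50% confluent monolayers. Cell detachment and necrosis were scored visually by microscopy.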

[5] = Induction of apoptosis in AML04 cells isolated from acute myelogenous leukemia patient after 24 hrs by annexin V/7-AAD/propidium iodide staining-based flow cytometric method; format: functional, cell-based; conditions: Homo sapiens; how it was run: as §3
[6] = Induction of apoptosis in AML02 cells isolated from acute myelogenous leukemia patient after 24 hrs by annexin V/7-AAD/propidium iodide staining-based flow cytometric method; format: functional, cell-based; conditions: Homo sapiens; how it was run: as §3
[7] = Induction of apoptosis in AML03 cells isolated from acute myelogenous leukemia patient after 24 hrs by annexin V/7-AAD/propidium iodide staining-based flow cytometric method; format: functional, cell-based; conditions: Homo sapiens; how it was run: as §3
Rattus norvegicus [8] = organism: Rattus norvegicus; assay: Inhibition of colony formation of rat 9LSF cells at 5 to 20 uM after 48 hrs by colony formation assay; format: functional
How it was run: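 9L-SF cells were seeded in 60 mm dishes to reach 50% confluence (6.65×10^4 cells/cm²) after 24 h. They were treated 48 h with drug serially diluted from DMSO stock (max 0.05% DMSO), then rinsed, trypsinized, counted and seeded in triplicate flasks for colonies. Lethally irradiated (25 Gy) feeders kept density at 2,000 cells/cm². Survival was normalized to control plating efficiency, with three experiments.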

Rattus norvegicus [9] = organism: Rattus norvegicus; assay: Induction of necrosis in rat 9LSF cells at 20 uM after 48 hrs by microscopic analysis; format: functional, cell-based; how it was run: as §5
[10] = Potency index, ratio of PTL EC50 to compound EC50 for human M9-ENL1 cells; format: functional; how it was run: as §4

Row | SMILES | GI50 (SK-MEL-2) | GI50 (OVCAR-8) | GI50 (MDA-MB-231) | GI50 (HOP-62) | GI50 (SK-MEL-5) | GI50 (Hs-578T) | GI50 (DU-145) | GI50 (OVCAR-4) | GI50 (T47D) | GI50 (SNB-75) | GI50 (M14) | GI50 (CAKI-1) | GI50 (SR) | GI50 (MDA-MB-435) | GI50 (786-0) | GI50 (PC-3) | GI50 (BT-549) | GI50 (ACHN) | GI50 (MDA-MB-468) | GI50 (TK-10) | further results
1 | CN(C)CC1C(=O)O[C@@H]2[C@H]3O[C@]3(C)CC/C=C(/COC(=O)c3cc4ccccc4[nH]3)CC[C@@H]12.O=C(O)/C=C/C(=O)O (stereo partly specified) | 2100 nM | 1680 nM | 1740 nM | 2200 nM | 1850 nM | 3030 nM | 1490 nM | 1360 nM | 2110 nM | 3210 nM | 1570 nM | 1110 nM | 1590 nM | 1280 nM | 1710 nM | 2370 nM | 1570 nM | 670 nM | 1120 nM | 2120 nM | GI50 (COLO 205): 1980 nM; GI50 (OVCAR-3): 350 nM; solubility [1]: Soluble; GI50 (IGROV-1): 2070 nM; GI50 (EKVX): 3360 nM
2 | C=C1C(=O)O[C@@H]2[C@H]3O[C@]3(C)CC/C=C(/COC(=O)c3cc4ccccc4[nH]3)CC[C@@H]12 | 1920 nM | 1990 nM | 1140 nM |  | 1260 nM |  | 1210 nM |  | < 10 nM | 1010 nM | 810 nM | 1080 nM | 1080 nM | 760 nM | 370 nM | 1420 nM | < 10 nM | 340 nM | 300 nM | 1390 nM | EC50 [2]: 3500 nM; Ratio IC50 [3]: 2 - 20; Activity (Rattus norvegicus [4]): Active; EC50 [5]: 2200 nM; EC50 [6]: 2700 nM; EC50 [7]: 2900 nM; inhibition (Rattus norvegicus [8]): Active; Activity (Rattus norvegicus [9]): Active
3 | C=C1C(=O)O[C@@H]2[C@H]3O[C@]3(C)CC/C=C(/COC(=O)/C=C/c3c[nH]c4ccccc34)CC[C@@H]12 | 200 nM | 190 nM | 170 nM | 820 nM | 200 nM | 350 nM | 390 nM | 200 nM | 200 nM | 170 nM | 220 nM |  | 270 nM | 220 nM | 220 nM | 320 nM | 170 nM | 200 nM | 190 nM | 270 nM | EC50 [2]: 1300 nM; Ratio IC50 [3]: >20; Activity (Rattus norvegicus [4]): Active; Ratio IC50 [10]: 9; GI50 (COLO 205): 220 nM; EC50 [5]: 1000 nM; GI50 (OVCAR-3): 170 nM; EC50 [6]: 910 nM; EC50 [7]: 320 nM; GI50 (IGROV-1): 220 nM; GI50 (EKVX): 230 nM; Activity (Rattus norvegicus [9]): Active
